Data taken from ChEMBL document CHEMBL3045423, “Cynodontin: a fungal metabolite with antifungal properties” (J Agric Food Chem, 2003).
In brackets after ≈: the same amount, converted by molar mass. Activity calls are given as the source filed them. The rule behind the calls is not given here.

Columns and labels:
[1] = system: Sclerotinia minor; test: Antifungal activity against Sclerotinia minor assessed as mycelial growth inhibition after 4 to 8 days; type: functional; settings: read-out: ED50 (the source's name)
Outline: (§1)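 Test substance added in acetone (solvent at most 0.8% in treated and control plates) to sterilized potato dextrose agar. Plates inoculated with 0.5 cm mycelial blocks and incubated in the dark at 25 °C for 4-8 days depending on species. Linear growth inhibition estimated from colony diameter.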

[2] = system: Verticillium dahliae; test: Antifungal activity against Verticillium dahliae assessed as mycelial growth inhibition after 4 to 8 days; type: functional; settings: read-out: ED50 (the source's name); outline: as §1
[3] = system: Botrytis cinerea; test: Antifungal activity against Botryotinia fuckeliana assessed as inhibition of conidia germination at 1 to 10 ug/mL after 5 hr by light adverse phase microscopic analysis; type: functional, organism-based
Outline: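 B. cinerea conidia (10^6/mL in water) applied as 0.2 mL droplets onto water-agar (agar plus deionized water) with or without test substance added in acetone. Incubated 5 h in the dark at 25 °C. Percent germination scored from 200 conidia per dish under light microscopy.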

[4] = system: Botrytis cinerea; test: Antifungal activity against Botryotinia fuckeliana assessed as mycelial growth inhibition after 4 to 8 days; type: functional; settings: read-out: ED50 (the source's name); outline: as §1
[5] = system: Sclerotinia sclerotiorum; test: Antifungal activity against Sclerotinia sclerotiorum assessed as mycelial growth inhibition after 4 to 8 days; type: functional; settings: read-out: ED50 (the source's name); outline: as §1
[6] = system: Brassica oleracea var. botrytis (cauliflower); test: Phytotoxicity in Brassica oleracea var. botrytis assessed as seed germination at 250 mg/mL applied as seed dressings after 8 to 14 days (reference value: 97.3 +/- 1.2%); settings: in vivo
[7] = system: Cucumis sativus; test: Phytotoxicity in Cucumis sativus (cucumber) assessed as seed germination at 250 mg/mL applied as seed dressings after 8 to 14 days (reference value: […] +/- 1.2%); type: organism-based; settings: in vivo
[8] = system: Solanum lycopersicum; test: Phytotoxicity in Solanum lycopersicum (tomato) assessed as seed germination at 250 mg/mL applied as seed dressings after 8 to 14 days (reference value: 94 +/- 2%); type: organism-based; settings: in vivo
[9] = system: Capsicum annuum; test: Phytotoxicity in Capsicum annuum (pepper) assessed as seed germination at 250 mg/mL applied as seed dressings after 8 to 14 days (reference value: 84.7 +/- 4.6%); type: organism-based; settings: in vivo
[10] = system: Cucumis melo; test: Phytotoxicity in Cucumis melo (muskmelon) assessed as seed germination at 250 mg/mL applied as seed dressings after 8 to 14 days (reference value: 90 +/- 2%); type: organism-based; settings: in vivo
[11] = system: Brassica oleracea; test: Phytotoxicity in Brassica oleracea (broccoli) assessed as seed germination at 250 mg/mL applied as seed dressings after 8 to 14 days (reference value: […] +/- 4.2%); type: organism-based; settings: in vivo
[12] = system: Solanum melongena; test: Phytotoxicity in Solanum melongena (eggplant) assessed as seed germination at 250 mg/mL applied as seed dressings after 8 to 14 days (reference value: 84.7 +/- 2.3%); type: organism-based; settings: in vivo
[13] = system: Brassica oleracea; test: Phytotoxicity in Brassica oleracea (cabbage) assessed as seed germination at 250 mg/mL applied as seed dressings after 8 to 14 days (reference value: 90 +/- 5.3%); type: organism-based; settings: in vivo
[14] = system: Lactuca sativa; test: Phytotoxicity in Lactuca sativa (lettuce) assessed as seed germination at 250 mg/mL applied as seed dressings after 8 to 14 days (reference value: 90 +/- 5.3%); type: organism-based; settings: in vivo

| Compound | EC50 [1] | EC50 [2] | inhibition [3] | EC50 [4] | EC50 [5] | Activity [6] | Activity [7] | Activity [8] | Activity [9] | Activity [10] | Activity [11] | Activity [12] | Activity [13] | Activity [14] |
| --- | --- | --- | --- | --- | --- | --- | --- | --- | --- | --- | --- | --- | --- | --- |
| Cc1cc(O)c2c(c1)C(=O)c1cc(O)cc(O)c1C2=O [EMODIN] | 38.9 µg/mL (≈ 144 µM) | > 100 µg/mL | inactive | 41.2 µg/mL (≈ 153 µM) | 66.5 µg/mL (≈ 246 µM) | – | – | – | – | – | – | – | – | – |
| Cc1cc(O)c2c(c1O)C(=O)c1c(O)ccc(O)c1C2=O [Cynodontin] | 4.31 µg/mL (≈ 15.1 µM) | 11.5 µg/mL (≈ 40.3 µM) | inactive | 5.25 µg/mL (≈ 18.3 µM) | 5.52 µg/mL (≈ 19.3 µM) | 96.7% | 94% | 95.3% | 84.7% | 90.7% | 88% | 82.7% | 89.3% | 96.7% |
| O=C1c2ccccc2C(=O)c2ccccc21 [ANTHRAQUINONE] | > 100 µg/mL | > 100 µg/mL | inactive | > 100 µg/mL | > 100 µg/mL | – | – | – | 85.3% | – | 87.3% | 82.7% | 88% | 88% |
| Cc1cc(O)c2c(c1)C(=O)c1cccc(O)c1C2=O [CHRYSOPHANOL] | 74.1 µg/mL (≈ 292 µM) | > 100 µg/mL | inactive | > 100 µg/mL | > 100 µg/mL | – | – | – | – | – | – | – | – | – |
